According to ChEMBL document CHEMBL1681705, “Optimisation of ITK inhibitors through successive iterative design cycles” (Bioorg Med Chem Lett, 2011):

Columns and labels:
[1] = target: Mitogen-activated protein kinase 10 (Homo sapiens) (UniProt P53779); test: Inhibition of JNK3 at 0.1 uM; values are per cent of control
[2] = target: Receptor tyrosine-protein kinase erbB-4 (Homo sapiens) (UniProt Q15303); test: Inhibition of ErbB4 at 1 uM; values are per cent of control
[3] = target: Platelet-derived growth factor receptor beta (Homo sapiens) (UniProt P09619); test: Inhibition of PDGFRbeta at 1 uM
How it was run: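 Single-point screen within a 108-kinase selectivity panel. Each kinase was tested with inhibitor at 0.1 and 1.0 micromolar, and activity was recorded as percent inhibition.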

[4] = target: Fibroblast growth factor receptor 2 (Homo sapiens) (UniProt P21802); test: Inhibition of FGFR2 at 0.1 uM; values are per cent of control
Fibroblast growth factor receptor 2 (Homo sapiens), sequence (P21802 22-821 limits assumed): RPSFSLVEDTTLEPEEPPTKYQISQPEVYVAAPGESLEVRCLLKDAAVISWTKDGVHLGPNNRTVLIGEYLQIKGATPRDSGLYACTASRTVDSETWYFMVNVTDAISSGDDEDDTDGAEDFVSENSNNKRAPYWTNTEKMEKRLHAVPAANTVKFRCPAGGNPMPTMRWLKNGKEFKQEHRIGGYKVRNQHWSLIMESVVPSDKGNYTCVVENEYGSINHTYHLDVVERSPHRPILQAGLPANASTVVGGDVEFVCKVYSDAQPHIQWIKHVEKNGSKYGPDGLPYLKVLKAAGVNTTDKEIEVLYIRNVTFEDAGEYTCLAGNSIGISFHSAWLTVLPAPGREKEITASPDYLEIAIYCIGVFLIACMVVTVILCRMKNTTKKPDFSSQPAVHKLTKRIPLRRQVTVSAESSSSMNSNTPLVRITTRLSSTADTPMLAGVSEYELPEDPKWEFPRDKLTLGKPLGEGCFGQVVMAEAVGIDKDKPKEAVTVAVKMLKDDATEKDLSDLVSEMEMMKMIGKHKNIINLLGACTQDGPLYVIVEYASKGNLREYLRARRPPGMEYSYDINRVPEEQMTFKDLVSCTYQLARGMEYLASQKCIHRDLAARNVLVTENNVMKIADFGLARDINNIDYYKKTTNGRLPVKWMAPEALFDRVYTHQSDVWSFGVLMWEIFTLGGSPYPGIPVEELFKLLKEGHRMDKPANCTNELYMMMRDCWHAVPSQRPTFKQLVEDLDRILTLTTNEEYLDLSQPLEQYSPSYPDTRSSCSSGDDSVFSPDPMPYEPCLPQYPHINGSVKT

[5] = target: LIM domain kinase 1 (Homo sapiens) (UniProt P53667); test: Inhibition of LIMK1 at 0.1 uM; values are per cent of control
LIM domain kinase 1 (Homo sapiens), sequence (P53667 whole entry, looked up, the tested form may be a part): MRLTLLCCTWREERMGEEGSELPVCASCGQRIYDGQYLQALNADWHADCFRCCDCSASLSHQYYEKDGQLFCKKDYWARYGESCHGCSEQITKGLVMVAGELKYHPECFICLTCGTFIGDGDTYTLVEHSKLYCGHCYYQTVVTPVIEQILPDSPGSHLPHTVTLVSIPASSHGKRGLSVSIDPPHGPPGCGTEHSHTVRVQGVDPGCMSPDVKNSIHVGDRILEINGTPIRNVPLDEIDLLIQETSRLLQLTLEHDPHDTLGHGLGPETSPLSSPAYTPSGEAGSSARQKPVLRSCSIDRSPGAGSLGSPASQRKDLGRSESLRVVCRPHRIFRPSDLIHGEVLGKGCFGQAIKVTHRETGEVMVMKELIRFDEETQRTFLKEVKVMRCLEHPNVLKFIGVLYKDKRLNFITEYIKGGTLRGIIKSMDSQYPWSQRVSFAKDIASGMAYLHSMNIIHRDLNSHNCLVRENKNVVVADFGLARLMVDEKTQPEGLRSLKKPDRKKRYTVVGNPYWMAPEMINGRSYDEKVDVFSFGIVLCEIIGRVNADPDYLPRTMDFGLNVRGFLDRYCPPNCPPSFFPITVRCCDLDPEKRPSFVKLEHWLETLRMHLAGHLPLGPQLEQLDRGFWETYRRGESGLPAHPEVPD

[6] = target: Serine/threonine-protein kinase PLK3 (Homo sapiens) (UniProt Q9H4B4); test: Inhibition of Plk3 at 1 uM; values are per cent of control
Serine/threonine-protein kinase PLK3 (Homo sapiens), sequence (Q9H4B4 whole entry, looked up): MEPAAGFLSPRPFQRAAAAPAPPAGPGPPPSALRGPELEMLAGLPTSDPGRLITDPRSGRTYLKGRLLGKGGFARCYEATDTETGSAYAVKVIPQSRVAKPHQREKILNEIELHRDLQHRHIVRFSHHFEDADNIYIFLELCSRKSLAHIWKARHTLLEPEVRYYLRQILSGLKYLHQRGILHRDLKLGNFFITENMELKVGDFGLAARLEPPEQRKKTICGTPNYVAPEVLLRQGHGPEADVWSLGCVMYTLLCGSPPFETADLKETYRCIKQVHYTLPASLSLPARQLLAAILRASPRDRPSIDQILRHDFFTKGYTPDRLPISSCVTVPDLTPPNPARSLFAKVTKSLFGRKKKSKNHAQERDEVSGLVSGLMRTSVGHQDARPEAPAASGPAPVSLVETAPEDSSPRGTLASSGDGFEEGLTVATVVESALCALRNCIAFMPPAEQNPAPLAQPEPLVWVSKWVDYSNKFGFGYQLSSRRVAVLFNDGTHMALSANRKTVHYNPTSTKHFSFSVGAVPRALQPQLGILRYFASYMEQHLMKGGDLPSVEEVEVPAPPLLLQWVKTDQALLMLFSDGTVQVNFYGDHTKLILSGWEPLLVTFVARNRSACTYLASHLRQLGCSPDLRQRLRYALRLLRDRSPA

[7] = target: T1, Mitogen-activated protein kinase kinase kinase 7 (Homo sapiens) (UniProt O43318); test: Inhibition of TAK1 at 1 uM; values are per cent of control
T1 sequence (whole entry): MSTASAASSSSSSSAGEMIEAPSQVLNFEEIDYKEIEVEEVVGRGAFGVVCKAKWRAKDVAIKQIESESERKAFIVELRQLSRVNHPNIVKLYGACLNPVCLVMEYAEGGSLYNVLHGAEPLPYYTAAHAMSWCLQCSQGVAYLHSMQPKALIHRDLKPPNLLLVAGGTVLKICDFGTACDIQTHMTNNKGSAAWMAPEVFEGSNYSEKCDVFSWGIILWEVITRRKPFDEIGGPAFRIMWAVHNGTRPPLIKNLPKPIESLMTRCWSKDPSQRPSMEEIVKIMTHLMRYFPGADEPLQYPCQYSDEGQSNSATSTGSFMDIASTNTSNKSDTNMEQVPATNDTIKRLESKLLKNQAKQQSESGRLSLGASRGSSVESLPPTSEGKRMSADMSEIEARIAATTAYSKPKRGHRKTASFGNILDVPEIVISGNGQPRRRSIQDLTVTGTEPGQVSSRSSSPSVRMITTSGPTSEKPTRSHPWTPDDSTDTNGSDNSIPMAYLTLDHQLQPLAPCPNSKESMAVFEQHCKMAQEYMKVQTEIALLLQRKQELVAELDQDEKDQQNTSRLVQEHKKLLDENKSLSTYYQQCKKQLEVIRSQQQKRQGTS

[8] = target: Ribosomal protein S6 kinase beta-1 (Homo sapiens) (UniProt P23443); test: Inhibition of p70S6K at 1 uM
Ribosomal protein S6 kinase beta-1 (Homo sapiens), sequence (P23443 whole entry, looked up): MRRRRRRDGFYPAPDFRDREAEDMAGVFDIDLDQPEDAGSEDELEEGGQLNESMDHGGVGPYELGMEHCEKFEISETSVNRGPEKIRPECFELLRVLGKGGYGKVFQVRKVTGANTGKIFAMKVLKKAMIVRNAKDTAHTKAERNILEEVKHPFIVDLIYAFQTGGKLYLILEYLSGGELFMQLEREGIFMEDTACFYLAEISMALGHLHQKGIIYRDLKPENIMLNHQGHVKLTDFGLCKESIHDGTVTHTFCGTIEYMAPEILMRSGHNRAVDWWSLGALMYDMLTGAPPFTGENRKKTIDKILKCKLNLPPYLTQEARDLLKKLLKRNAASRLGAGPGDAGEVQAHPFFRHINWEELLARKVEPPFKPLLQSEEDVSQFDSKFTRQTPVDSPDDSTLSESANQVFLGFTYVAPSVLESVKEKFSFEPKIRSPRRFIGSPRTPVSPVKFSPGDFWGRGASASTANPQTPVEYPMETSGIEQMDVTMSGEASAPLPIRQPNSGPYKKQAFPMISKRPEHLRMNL

[9] = target: Tyrosine-protein kinase ABL1 (Homo sapiens) (UniProt P00519); test: Inhibition of Abl at 0.1 uM; values are per cent of control
[10] = target: Mitogen-activated protein kinase 11 (Homo sapiens) (UniProt Q15759); test: Inhibition of SAPK2b at 0.1 uM; values are per cent of control
Mitogen-activated protein kinase 11 (Homo sapiens), sequence (Q15759 whole entry): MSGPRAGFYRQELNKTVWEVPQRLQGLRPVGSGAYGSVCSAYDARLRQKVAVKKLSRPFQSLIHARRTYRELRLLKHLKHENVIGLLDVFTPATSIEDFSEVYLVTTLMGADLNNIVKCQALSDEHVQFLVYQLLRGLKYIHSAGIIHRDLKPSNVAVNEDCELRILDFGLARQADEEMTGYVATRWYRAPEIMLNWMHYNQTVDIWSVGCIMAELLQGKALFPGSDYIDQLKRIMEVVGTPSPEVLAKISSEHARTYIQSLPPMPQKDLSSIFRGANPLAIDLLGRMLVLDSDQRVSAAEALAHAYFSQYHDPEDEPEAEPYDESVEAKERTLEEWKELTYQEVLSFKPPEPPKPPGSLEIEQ

[11] = target: RAC-alpha serine/threonine-protein kinase (Homo sapiens) (UniProt P31749); test: Inhibition of PKBalpha at 0.1 uM; values are per cent of control
RAC-alpha serine/threonine-protein kinase (Homo sapiens), sequence (P31749 whole entry): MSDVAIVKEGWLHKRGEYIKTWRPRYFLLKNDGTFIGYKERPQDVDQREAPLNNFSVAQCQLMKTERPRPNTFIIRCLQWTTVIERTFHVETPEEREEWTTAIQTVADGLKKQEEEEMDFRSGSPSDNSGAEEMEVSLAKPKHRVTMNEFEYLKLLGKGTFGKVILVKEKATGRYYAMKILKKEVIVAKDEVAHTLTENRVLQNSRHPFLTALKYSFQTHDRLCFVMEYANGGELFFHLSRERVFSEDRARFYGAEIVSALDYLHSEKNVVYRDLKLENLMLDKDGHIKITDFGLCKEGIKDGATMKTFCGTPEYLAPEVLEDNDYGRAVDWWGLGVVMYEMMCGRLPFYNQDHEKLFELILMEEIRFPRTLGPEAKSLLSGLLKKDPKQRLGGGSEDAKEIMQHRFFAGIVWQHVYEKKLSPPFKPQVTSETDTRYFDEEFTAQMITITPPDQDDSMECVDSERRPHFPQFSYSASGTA

[12] = Inhibition of PDK1 at 0.1 uM
[13] = target: T2, Ephrin type-B receptor 2 (Homo sapiens) (UniProt P29323); test: Inhibition of EphB2 at 1 uM; values are per cent of control
T2 sequence (whole entry): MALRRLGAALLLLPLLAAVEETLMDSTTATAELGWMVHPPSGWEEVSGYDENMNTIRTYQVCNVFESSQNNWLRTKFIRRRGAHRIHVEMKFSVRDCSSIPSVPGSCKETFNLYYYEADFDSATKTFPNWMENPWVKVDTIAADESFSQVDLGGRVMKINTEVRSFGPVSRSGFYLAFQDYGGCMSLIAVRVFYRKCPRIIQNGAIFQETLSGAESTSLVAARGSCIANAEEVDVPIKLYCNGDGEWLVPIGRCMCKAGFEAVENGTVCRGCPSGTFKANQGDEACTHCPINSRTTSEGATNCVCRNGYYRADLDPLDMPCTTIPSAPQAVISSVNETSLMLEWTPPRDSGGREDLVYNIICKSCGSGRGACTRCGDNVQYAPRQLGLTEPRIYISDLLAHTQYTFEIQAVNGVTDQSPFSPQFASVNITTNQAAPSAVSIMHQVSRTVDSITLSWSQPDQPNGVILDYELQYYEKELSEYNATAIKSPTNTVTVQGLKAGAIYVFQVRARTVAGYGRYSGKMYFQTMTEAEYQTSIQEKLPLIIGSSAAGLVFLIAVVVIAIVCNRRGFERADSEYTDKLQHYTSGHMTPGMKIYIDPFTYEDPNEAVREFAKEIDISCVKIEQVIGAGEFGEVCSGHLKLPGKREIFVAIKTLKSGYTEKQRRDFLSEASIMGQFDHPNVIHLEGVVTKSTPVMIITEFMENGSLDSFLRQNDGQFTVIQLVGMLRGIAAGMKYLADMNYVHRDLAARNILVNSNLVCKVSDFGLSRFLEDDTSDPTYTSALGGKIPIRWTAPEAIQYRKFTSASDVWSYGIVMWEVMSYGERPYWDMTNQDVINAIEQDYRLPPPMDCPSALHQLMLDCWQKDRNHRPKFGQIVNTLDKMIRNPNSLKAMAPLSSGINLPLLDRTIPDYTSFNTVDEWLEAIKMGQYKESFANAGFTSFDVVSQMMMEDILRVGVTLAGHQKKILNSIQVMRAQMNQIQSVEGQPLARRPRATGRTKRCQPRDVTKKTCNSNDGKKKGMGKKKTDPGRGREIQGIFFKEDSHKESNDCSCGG

[14] = target: Ribosomal protein S6 kinase beta-1 (Homo sapiens) (UniProt P23443); test: Inhibition of p70S6K at 0.1 uM; values are per cent of control
[15] = target: Serine/threonine-protein kinase MARK1 (Homo sapiens) (UniProt Q9P0L2); test: Inhibition of MARK1 at 0.1 uM; values are per cent of control
[16] = target: ALK tyrosine kinase receptor (Homo sapiens) (UniProt Q9UM73); test: Inhibition of ALK at 1 uM; values are per cent of control
[17] = target: Insulin receptor (Homo sapiens) (UniProt P06213); test: Inhibition of IR at 1 uM; values are per cent of control

Receptor tyrosine-protein kinase erbB-4 (Homo sapiens), sequence (Q15303 whole entry): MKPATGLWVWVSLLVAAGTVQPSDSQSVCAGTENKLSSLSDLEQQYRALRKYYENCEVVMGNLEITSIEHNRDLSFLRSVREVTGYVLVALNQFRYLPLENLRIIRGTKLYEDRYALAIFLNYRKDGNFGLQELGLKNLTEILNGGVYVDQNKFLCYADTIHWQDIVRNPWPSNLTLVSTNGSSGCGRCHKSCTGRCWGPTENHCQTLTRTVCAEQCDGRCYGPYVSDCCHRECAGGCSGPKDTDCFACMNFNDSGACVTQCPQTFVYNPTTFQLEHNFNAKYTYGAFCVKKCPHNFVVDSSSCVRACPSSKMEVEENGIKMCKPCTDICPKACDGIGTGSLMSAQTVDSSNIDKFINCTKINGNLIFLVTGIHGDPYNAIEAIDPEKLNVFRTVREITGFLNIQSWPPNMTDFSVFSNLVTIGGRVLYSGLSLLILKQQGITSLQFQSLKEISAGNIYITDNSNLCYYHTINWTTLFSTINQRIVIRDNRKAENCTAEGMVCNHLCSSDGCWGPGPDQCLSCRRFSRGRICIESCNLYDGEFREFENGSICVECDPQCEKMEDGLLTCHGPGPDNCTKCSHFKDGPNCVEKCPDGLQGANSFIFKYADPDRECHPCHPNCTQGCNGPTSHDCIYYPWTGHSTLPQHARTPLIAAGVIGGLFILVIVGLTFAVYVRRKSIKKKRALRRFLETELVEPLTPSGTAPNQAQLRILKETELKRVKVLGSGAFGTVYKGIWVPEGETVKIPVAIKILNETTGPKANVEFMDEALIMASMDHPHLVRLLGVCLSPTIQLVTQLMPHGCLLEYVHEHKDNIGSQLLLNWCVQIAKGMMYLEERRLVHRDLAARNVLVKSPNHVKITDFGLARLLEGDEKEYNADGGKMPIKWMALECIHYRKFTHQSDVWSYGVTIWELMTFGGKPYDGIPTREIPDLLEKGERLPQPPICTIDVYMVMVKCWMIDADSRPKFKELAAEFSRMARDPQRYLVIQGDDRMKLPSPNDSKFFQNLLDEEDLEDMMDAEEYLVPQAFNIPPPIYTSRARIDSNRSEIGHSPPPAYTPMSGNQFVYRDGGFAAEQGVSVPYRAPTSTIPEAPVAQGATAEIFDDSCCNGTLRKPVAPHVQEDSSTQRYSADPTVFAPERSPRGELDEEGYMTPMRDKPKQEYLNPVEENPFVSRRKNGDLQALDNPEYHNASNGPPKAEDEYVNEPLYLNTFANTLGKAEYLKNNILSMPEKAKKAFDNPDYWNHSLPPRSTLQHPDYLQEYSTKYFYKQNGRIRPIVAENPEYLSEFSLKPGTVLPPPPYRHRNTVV

| residual activity [1] [%] | residual activity [2] [%] | inhibition [3] [%] | residual activity [4] [%] | residual activity [5] [%] | residual activity [6] [%] | residual activity [7] [%] | inhibition [8] [%] | residual activity [9] [%] | residual activity [10] [%] | residual activity [11] [%] | inhibition [12] [%] | residual activity [13] [%] | residual activity [14] [%] | residual activity [15] [%] | residual activity [16] [%] | residual activity [17] [%] | Compound |
| --- | --- | --- | --- | --- | --- | --- | --- | --- | --- | --- | --- | --- | --- | --- | --- | --- | --- |
| 73 | 81 | 34 | 8 | 37 | 100 | 9 | 16 | 3 | 100 | 95 | 46 | 74 | 33 | 5 | 5 | 66 | Cc1ccc2cc(-c3n[nH]c4ccc(NC5CCNC5)cc34)[nH]c2c1 (centres undefined) |
| 98 | 10 | 42 | 51 | 98 | 117 | 35 | 10 | 18 | 100 | 96 | 87 | 75 | 59 | 53 | 4 | 60 | Cc1ccc2cc(-c3n[nH]c4ccc(NC5CCN(Cc6ccccc6)CC5)cc34)[nH]c2c1 |
